H69AR inhibit – blocks growth of human H69AR lung tumor cells. H69AR lung tumor viability, ATP luminescence, 72 h; active compounds read low. viability, % at 10 µM. hit rate 6% among 85,000;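 active = viability at or below 40%; inactive = viability above 40%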;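 also: multidrug resistant small cell line overexpressing MRP-1 efflux transporter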
bCat KO growth – beta-catenin-lacking colon tumor cell growth suppression; AID 818; viability, % at 10 µM; hit rate 1.5% among 140,000; HCT116 beta-catenin knockout viability, CellTiter-Glo, 60 h; active compounds read low;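 active = viability at or under a set limit, the compound median less 4 SD, cut at about 6% in these data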
HUVEC inhibit – blocks proliferation of human endothelial cells; viability, % at 10 µM (by protocol); hit rate 1.1% among 86,000; HUVEC proliferation, CellTiter-Glo luminescence, 72 h; active compounds read low;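 active = viability at or below 30%; inactive = viability above 30%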
HCT116 PTEN-null – growth suppressors of cells with PTEN tumor suppressor deletion; HCT116 PTEN-null viability, CellTiter-Glo, 60 h; active compounds read low; viability, % at 10 µM; hit rate 1.2% among 140,000;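 active = viability at or below a set limit, 4 SD under the median of all tested compounds, cut at about 3.7% in these data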;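 also: PTEN knockout HCT116 line with beta catenin targeted HCT116 as companion control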
Fibroblast inh – blocks proliferation of human lung fibroblasts. LL 47 human lung fibroblast viability, ATP luminescence; active compounds read low. AID 719. viability, % at 10 µM. hit rate 1.1% among 85,000;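 active = viability at or below 50% in the single dose screen; inactive = viability above 50%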;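 also: compound exposure lasted 72 h before the ATP readout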
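Material: human lung fibroblast line LL 47, low passage; Evaluation: viability percentage against median untreated-cell control; Buffer or medium: 15% FBS in IMEM; Incubation: 72 h compound exposure at 37 °C after overnight plating; Dosing: 0.1% DMSO in all compound wells; Measured by: CellTiter-Glo luminescence.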
A number is an active result; – = inactive; · = no result shown. Only a selection was taken, and hits are over-represented in it overall.

SMILES | H69AR inhibit | bCat KO growth | HUVEC inhibit | HCT116 PTEN-null | Fibroblast inh
COc1cc(C(=O)O/N=C2\C=CC(=O)C(C)=C2)cc(OC)c1OC | · | 1.5 | · | 1.4 | ·
N#Cc1ccc(C2=NC(C(F)(F)F)(C(F)(F)F)c3c(n(Cc4ccco4)c(=O)[nH]c3=O)N2)cc1 | 34.9 | – | – | – | –
CC(NC(=O)CSc1nc2c(c(C(F)(F)F)n1)CCc1ccccc1-2)c1ccccc1 (centres undefined) | – | – | – | – | –
O=C1/C(=C/c2cccnc2)Oc2cc(OS(=O)(=O)c3ccccc3)ccc21 | 3.4 | – | – | – | –
CCn1c(SCc2ccc(F)cc2)nnc1-c1nn(-c2ccccc2)ccc1=O | · | – | · | – | ·
CCOc1ccc(-c2cc(C(=O)N3CCN(c4ccccn4)CC3)c3ccccc3n2)cc1 | 18 | – | – | – | –
CNS(=O)(=O)c1ccc(NC(=O)c2ccccn2)cc1 | · | – | · | – | ·
COc1ccc(C2=CC(c3ccc(C)cc3)n3nnnc3N2)cc1 (centres undefined) | – | – | – | – | –
Cc1nn(-c2ccccn2)c2c1-c1nc(N)ncc1CC2 | – | – | – | – | –
COc1cc(/C=N/NC(=O)C2C3CCCCC32C)cc(Br)c1O (centres undefined) | · | – | · | – | ·
CCOC(=O)c1cnc(-n2nc(C)cc2C)nc1NCCO | – | – | – | – | –
CCc1ccc(C(=O)COC(=O)CNC(=O)COc2ccccc2)cc1 | · | – | · | – | ·
CCOC(=O)C1C(=O)C=C(c2ccc([N+](=O)[O-])cc2)CC1c1ccccc1 (centres undefined) | · | – | · | – | ·
Cc1ccc(C(=O)C(OC(=O)CNC(=O)c2ccc(Cl)cc2)c2ccccc2)cc1 (centres undefined) | · | – | · | – | ·
CCN(CC)CCNC(=O)C(C)c1nn(CC)c(=O)c2ccccc12 (centres undefined) | – | – | – | – | –
CCOC(=O)COC(=O)c1ccc(Oc2cc(C)nc(SC)n2)cc1 | – | – | – | – | –
CN1CCN(NC(=S)NC2CCCCC2)CC1 | · | – | · | – | ·
CC(C)(C)c1ccc(C(=O)CC(=O)c2cc(Cl)ccc2O)cc1 | 25.3 | – | 7.6 | – | 46.3
Cc1cc(C)c2c(c1)/C(=C/C(=O)c1ccc(Br)s1)C(=O)N2 | 1.8 | 1.8 | 7.1 | 1.8 | 15.4
O=C(C1CCCCC1)N1CCC(c2nc3c(nnn3Cc3ccccc3Cl)c(=O)[nH]2)CC1 | 38.9 | · | – | · | –
O=C1/C(=C/c2ccc([N+](=O)[O-])cc2)C=C(c2ccccc2)N1c1ccc(O)cc1 | 26.1 | 2.2 | 9.9 | 2.2 | –
Cc1cc(-c2nnc(SCC(=O)c3ccc(F)cc3)o2)no1 | · | – | · | – | ·
Nc1ccc2nc(-c3cccs3)[nH]c2c1 | 22 | – | – | – | –
CC(C)(C)n1cnc2cc(NS(=O)(=O)c3ccccc3)ccc21 | – | – | – | – | 39.3
Cc1ccc(-n2c(SCC(=O)N3Cc4ccccc4CC3C(=O)O)nnc2-c2cccnc2)c(C)c1 (centres undefined) | · | – | · | – | ·
SMILES | H69AR inhibit | bCat KO growth | HUVEC inhibit | HCT116 PTEN-null | Fibroblast inh
COc1ccc(-c2noc(C)c2-c2ccc3ccccc3n2)c(O)c1 | 25.9 | – | – | – | –
CC(=O)c1ccc(NC(=O)Nc2cccc(Cl)c2)cc1 | 5.0 | – | – | – | –
CC1CC(N(C(=O)c2ccco2)c2ccccc2)c2ccccc2N1 (centres undefined) | 15.4 | – | – | – | –
CN(C)c1ccc2c(c1)OC(N)=C(C#N)C2c1cccc(F)c1 (centres undefined) | 25 | – | – | – | –
COc1cc(CNc2ccccc2SC)cc(OC)c1OC | – | – | – | – | –
COC(=O)c1ccc(SCC(=O)NC2CCCCC2)c([N+](=O)[O-])c1 | · | – | · | – | ·
CCc1nnc(NC(=O)CSc2nc(C)c3c(c2C#N)CCCC3)s1 | 24.2 | – | – | – | –
Cc1cc(C)c2nc(C(F)(F)F)nc(NCCCN3CCOCC3)c2c1 | 8.9 | – | 6.4 | – | –
COCCN(C(=O)C(C)C)c1nnc(-c2ccc(C)cc2)s1 | – | – | – | – | –
CCOC(=O)c1ccc(NC2=CC(=O)C(=O)c3ccccc32)cc1 | – | 1.4 | 5.4 | – | 3.9
Cc1ccccc1C(=O)Nc1nnc(-c2ccc(F)cc2)o1 | 35.6 | – | – | – | –
Cc1ccc(-c2nnn(CC(=O)N(c3ccc(F)cc3)C(C(=O)NC(C)(C)C)c3ccco3)n2)o1 (centres undefined) | 32 | – | – | – | –
Cc1cccc(OCc2n[nH]c(=S)n2C2CCCCC2)c1 | 22.1 | – | – | – | –
Cc1cc(OCC(=O)Nc2ccc(F)c(F)c2)nc(C(C)C)n1 | · | – | · | – | ·
Cc1cc(C)c2c(=O)n(CC(=O)N3CCC(N4CCCCC4)CC3)sc2n1 | – | 1.8 | – | 1.9 | –
Cc1c(CN(C)C)c2c(n1Cc1ccccc1)C(=O)c1ccccc1-2 | 38 | – | – | – | –
Cc1ccc(S(=O)(=O)c2cc3c(=O)n4cccc(C)c4nc3n(CC3CCCO3)c2=N)cc1 (centres undefined) | 39.8 | · | – | · | –
O=C(OCCN1CCOCC1)c1cccs1 | – | – | – | – | –
CCCc1nc(NCc2ccncc2)c2nnn(Cc3ccccc3F)c2n1 | – | 1.9 | – | 3.2 | –
COC(=O)c1ccc(/C=C(\C#N)C(=O)NC(C)c2ccccc2)cc1 (centres undefined) | · | 3.7 | · | 1.6 | ·
O=C(CSc1nnc(-c2ccccn2)n1Cc1ccccc1)Nc1ccc2c(c1)OCO2 | 14.5 | – | – | – | –
CCCNC(=O)CSc1nnc(C)s1 | – | – | – | – | –
Cc1ccc(NC(=O)OCCN2CCN(Cc3ccccc3)CCC2=O)cc1 | · | – | · | – | ·
O=C(NCC1CCCO1)C1CCN(S(=O)(=O)Cc2ccccc2)CC1 (centres undefined) | – | – | – | – | –
CCOc1cc(/C=N/N=C(\N)c2nonc2N)cc(Br)c1OCc1cccc2ccccc12 | 13.3 | – | 7.5 | – | 40.8
SMILES | H69AR inhibit | bCat KO growth | HUVEC inhibit | HCT116 PTEN-null | Fibroblast inh
Cc1c(/C=C/C(=O)c2ccc(Cl)s2)cnn1C | – | – | – | – | –
Cc1ccc(-c2nnn(CC(=O)N(c3ccc(F)cc3)C(C(=O)NC3CCCC3)c3ccco3)n2)o1 (centres undefined) | – | – | – | – | –
Cc1ccc(-n2c3nc(=O)[nH]c(=O)c-3cc3c(C)nn(-c4ccccc4)c32)c(C)c1 | · | – | · | – | ·
C(=N\N1CCN(Cc2cccc3ccccc23)CC1)/c1cccnc1 | · | – | · | – | ·
CCOc1ncccc1C(=O)Nc1cccc(C(=O)Nc2cccc(S(=O)(=O)CCO)c2)c1 | 30.2 | – | – | – | –
O=C1C2C3C=CC(C3)C2C(=O)N1c1cccc(-c2nc3ccccc3o2)c1 (centres undefined) | – | – | – | – | –
COc1ccc(CCn2c(N3CCOCC3)nc3c2c(=O)[nH]c(=O)n3C)cc1 | 25 | – | – | – | –
O=c1cc(Nc2ccc3c(c2)OCCO3)[nH]c(=O)n1-c1ccc(Br)cc1 | 37.4 | – | – | – | –
COC(=O)c1c(S(=O)(=O)NCc2ccccc2)sc(C(=O)O)c1C | – | – | – | – | –
O=C(NCc1ccc(C(F)(F)F)cc1)C1CC(c2c(Cl)cccc2Cl)=NO1 (centres undefined) | · | – | · | – | ·
Cc1cccc(NC(=O)C2CCCN(S(=O)(=O)c3c(C)nn(C)c3C)C2)n1 (centres undefined) | 38.5 | – | – | – | –
CC(C)(C)NC(=O)COc1ccc(CNCc2cccs2)cc1 | · | – | · | – | ·
NS(=O)(=O)c1ccc(NC(=O)COC(=O)CCC2CCCCC2)cc1 | · | – | · | – | ·

Screening data deposited in PubChem BioAssay by SRMLSC.
